The record followed here is PMC9720522 (Food Chemistry: X, 2022).

In general, IC50 refers to the concentration that gives 50% inhibition. A low value points to inhibition by little substance.

SMILES strings stand for the structures. ≈ marks a conversion by molar mass, not a printed value. Bounds are passed on as bounds.

For one assay, the system named is mAb against AZN (35D1D2). The assay is described as follows: indirect competitive ELISA. The conditions noted are these: ic-ELISA; for Cross-reactivity: CR = IC50 of AZN / IC50 of related analyte × 100; for IC50: coating antigen 0.23 and mAb 0.38 µg/mL. The class given is binding, mouse. On the technique in general: In an ELISA, binding on a coated surface is turned into a signal by an enzyme label.

A further assay deals with anti-AZN mAb. In words: indirect ICA. The format is binding, mouse. The conditions noted are these: pork extract; strip reader standard curve. A digest of the protocol: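 AZN standard spiked into treated pork samples at 8, 4, 2, 1, 0.5, 0.25 and 0 ng/g. A set amount of mAb is added to the sample well and held 5 min at room temperature before strip insertion. The T line is AZL-SA-OVA, the C line mouse IgG, and the conjugate pad AuNP-goat anti-mouse IgG.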

In the assay with mAb against AZN (35D1D2), `O=C(CCCN1CCN(c2ccccn2)CC1)c1ccc(F)cc1` [AZN, Azaperone] had a Cross-reactivity of 100% and an IC50 of 0.35 ng/mL (≈ 1.07 nM). Further, the “IC50, indirect ICA” value in the assay on anti-AZN mAb was 0.74 ng/g.
For the compound `CC(C)NCC(O)COc1cccc2[nH]c3ccccc3c12` (stereo not drawn) [CAR, carazolol], in the assay with mAb against AZN (35D1D2), the Cross-reactivity is less than 0.035% and the half-inhibitory concentration (IC50) result was “˃1000 ng/mL”.
The corresponding values for `CN(C)CCCN1c2ccccc2Sc2ccc(Cl)cc21` [CHL, Chlorpromazine] are less than 0.035% and “˃1000 ng/mL”.
In the same order, the values of `O=C(CCCN1CC=C(n2c(=O)[nH]c3ccccc32)CC1)c1ccc(F)cc1` [DRO, Droperidol] are less than 0.035% and “˃1000 ng/mL”.
The compound `O=C(CCCN1CCC(O)(c2ccc(Cl)cc2)CC1)c1ccc(F)cc1` [HAL, haloperidol] registered a Cross-reactivity in the assay with mAb against AZN (35D1D2) of less than 0.035%.
Consider `Cc1cccc(C)c1N=C1NCCCS1` [XYL, xylazine], for which, in the assay on mAb against AZN (35D1D2), the Cross-reactivity is listed as less than 0.035% and the IC50 entry is “˃1000 ng/mL”.
